Columns and labels:
AChE [1] = biological target: T1, AChE (Electrophorus electricus, UniProt O42275); assay: biochemical; design: species or system Electric Eel; conditions: for inhibition at 50 µM: 0.25 h, read-out: Inhibition ratios for AChE
BChE = BChE (Equus caballus, UniProt P81908); assay: BChE inhibition, modified Ellman method; type: biochemical, equine; conditions: for inhibition at 50 µM: 0.25 h, read-out: Inhibition ratios for BChE
HepG-2 cells = assay: MTT assay of HepG-2 cell viability; type: cell-based, human; conditions: for Inhibition ratios for HepG-2 cell viability: 10 μmol/L compound, 48 h, mean of three independent experiments; for Effect on HepG-2 cell viability (in words): 10 μmol/L
In short: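 HepG-2 cells were kept at 37 °C under 5% CO2 and seeded at 5×10^3 cells/well. After 12 h, test compound was added at 10 µmol/L for 48 h. Viability was read by MTT conversion to purple formazan, and the inhibition rate was calculated against untreated cells set as 100%.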

AChE [2] = biological target: T1, AChE; assay: Kinetic characterization of AChE inhibition; type: biochemical, Electric Eel; conditions: Lineweaver–Burk plots
In short: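 Acetylthiocholine hydrolysis by AChE was measured at six substrate concentrations in 0.1 mol/L KH2PO4/K2HPO4 buffer, pH 8.0, with DTNB. Test compound was pre-incubated with the enzyme for 15 min at 37 °C before substrate was added. Absorbance was read at 412 nm, and a parallel no-inhibitor control was run.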

[3] = Metal-chelating study by UV-Vis spectrometry; type: physicochemical
In short: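 Test compound (20 μmol/L final) was incubated in water for 30 min at room temperature, alone or with CuSO4, FeCl3 or ZnCl2 (each 20 μmol/L final). UV-Vis absorption spectra were then recorded from 200 to 500 nm.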

T1 sequence (O42275 24-633): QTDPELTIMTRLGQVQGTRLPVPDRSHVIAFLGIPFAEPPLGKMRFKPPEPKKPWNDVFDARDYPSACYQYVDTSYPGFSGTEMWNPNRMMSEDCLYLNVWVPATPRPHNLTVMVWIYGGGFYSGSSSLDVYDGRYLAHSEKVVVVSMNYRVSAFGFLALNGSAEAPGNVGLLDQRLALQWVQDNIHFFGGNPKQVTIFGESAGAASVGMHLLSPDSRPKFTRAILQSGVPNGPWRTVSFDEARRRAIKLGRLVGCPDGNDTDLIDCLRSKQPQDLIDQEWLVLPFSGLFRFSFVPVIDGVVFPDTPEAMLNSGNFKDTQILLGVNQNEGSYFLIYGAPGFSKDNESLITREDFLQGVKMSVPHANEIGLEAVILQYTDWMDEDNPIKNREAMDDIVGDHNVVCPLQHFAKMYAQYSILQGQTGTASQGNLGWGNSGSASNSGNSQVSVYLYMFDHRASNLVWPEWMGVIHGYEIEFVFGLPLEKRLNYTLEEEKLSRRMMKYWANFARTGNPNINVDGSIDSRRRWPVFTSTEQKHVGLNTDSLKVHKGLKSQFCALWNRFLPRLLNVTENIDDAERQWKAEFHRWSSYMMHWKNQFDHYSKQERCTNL
BChE, sequence (P81908 whole entry): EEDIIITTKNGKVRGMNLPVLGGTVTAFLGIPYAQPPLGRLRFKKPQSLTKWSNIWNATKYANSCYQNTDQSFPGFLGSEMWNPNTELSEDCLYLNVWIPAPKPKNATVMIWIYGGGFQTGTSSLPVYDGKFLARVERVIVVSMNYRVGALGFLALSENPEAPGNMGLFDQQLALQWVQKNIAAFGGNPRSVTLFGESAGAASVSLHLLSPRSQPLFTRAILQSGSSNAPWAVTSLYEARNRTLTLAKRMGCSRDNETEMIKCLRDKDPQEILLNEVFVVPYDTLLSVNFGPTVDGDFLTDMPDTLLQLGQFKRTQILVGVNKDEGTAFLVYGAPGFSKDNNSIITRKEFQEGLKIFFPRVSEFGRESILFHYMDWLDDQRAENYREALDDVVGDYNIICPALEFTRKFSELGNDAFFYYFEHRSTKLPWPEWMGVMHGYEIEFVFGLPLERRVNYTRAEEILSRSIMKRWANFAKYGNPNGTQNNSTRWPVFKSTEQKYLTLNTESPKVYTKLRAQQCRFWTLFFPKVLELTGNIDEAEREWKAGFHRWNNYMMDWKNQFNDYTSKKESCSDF

Row | SMILES | inhibition at 50 µM (AChE [1]) [%] | inhibition at 50 µM (BChE) [%] | Inhibition ratios for HepG-2 cell viability (HepG-2 cells) [%] | IC50 (AChE [1]) [µM] | IC50 (BChE) [µM] | other results
1 | CCCCNC(=O)COc1cc(O)c2c(=O)c(-c3ccc(O)cc3)coc2c1 [Compound 4a, N-butyl-2-(5-hydroxy-3-(4-hydroxyphenyl)-4-oxo-4H-chromen-7-yloxy)acetamide] | 7.88 ± 3.58 | 1.19 ± 0.59 | 6.40 | – | – | –
2 | CN(C)CCNC(=O)COc1cc(O)c2c(=O)c(-c3ccc(O)cc3)coc2c1.Cl [Compound 4b, N-(2-(dimethylamino)ethyl)-2-(5-hydroxy-3-(4-hydroxyphenyl)-4-oxo-4H-chromen-7-yloxy)acetamide hydrochloride] | 90.4 ± 1.23 | 26.1 ± 2.52 | 1.53 | 2.75 ± 0.28 | > 50 | Inhibition type of AChE (AChE [2]): mixed-type inhibition; Metal-chelating ability (overall) [3]: potent metal-chelating ability; Chelation of Cu^2+ (UV-Vis spectrum change) ([3]; 20 μmol/L compound, 20 μmol/L Cu^2+, in water): poor chelating ability; Effect on HepG-2 cell viability (in words) (HepG-2 cells): no obvious effect on cell viability
3 | Cl.NCCCNC(=O)COc1cc(O)c2c(=O)c(-c3ccc(O)cc3)coc2c1 [Compound 4c, N-(3-aminopropyl)-2-(5-hydroxy-3-(4-hydroxyphenyl)-4-oxo-4H-chromen-7-yloxy)acetamide hydrochloride] | 37 ± 2.07 | 13.8 ± 1.05 | 14.57 | – | – | –
4 | Cl.NCCCCNC(=O)COc1cc(O)c2c(=O)c(-c3ccc(O)cc3)coc2c1 [Compound 4d, N-(4-aminobutyl)-2-(5-hydroxy-3-(4-hydroxyphenyl)-4-oxo-4H-chromen-7-yloxy)acetamide hydrochloride] | 34.5 ± 2.76 | 9.02 ± 0.23 | 1.17 | – | – | –
5 | Cl.O=C(COc1cc(O)c2c(=O)c(-c3ccc(O)cc3)coc2c1)NCCCCN1CCNCC1 [Compound 4e, 2-(5-hydroxy-3-(4-hydroxyphenyl)-4-oxo-4H-chromen-7-yloxy)-N-(4-(piperazin-1-yl)butyl)acetamide hydrochloride] | 19.3 ± 1.87 | 11.7 ± 0.82 | 8.51 | – | – | –
6 | Cl.NCCCNCCCNC(=O)COc1cc(O)c2c(=O)c(-c3ccc(O)cc3)coc2c1 [Compound 4f, N-(3-(3-aminopropylamino)propyl)-2-(5-hydroxy-3-(4-hydroxyphenyl)-4-oxo-4H-chromen-7-yloxy)acetamide hydrochloride] | 10.2 ± 0.44 | 9.52 ± 1.48 | 11.74 | – | – | –
7 | Cl.NCCCNCCCCNC(=O)COc1cc(O)c2c(=O)c(-c3ccc(O)cc3)coc2c1 [Compound 4g, N-(4-(3-aminopropylamino)butyl)-2-(5-hydroxy-3-(4-hydroxyphenyl)-4-oxo-4H-chromen-7-yloxy)acetamide hydrochloride] | 16.5 ± 1.36 | 17.9 ± 2.83 | 16.72 | – | – | –
8 | Cl.NCCCCNCCCCNC(=O)COc1cc(O)c2c(=O)c(-c3ccc(O)cc3)coc2c1 [Compound 4h, N-(4-(4-aminobutylamino)butyl)-2-(5-hydroxy-3-(4-hydroxyphenyl)-4-oxo-4H-chromen-7-yloxy)acetamide hydrochloride] | 51 ± 0.55 | 39.2 | 16.30 | 46.6 ± 3.87 | > 50 | Inhibition ratios for BChE (BChE; 50 μmol/L compound, mean±SEM of two experiments, BChE from equine serum): 39.20±5.64%; Effect on HepG-2 cell viability (in words) (HepG-2 cells): no obvious effect on cell viability
9 | O=c1c(-c2ccc(O)cc2)coc2cc(O)cc(O)c12 [Genistein, reference compound] | – | – | – | > 100 | > 100 | inhibition at 100 µM (AChE [1]; read-out: Inhibition of AChE activity): < 50%
10 | Nc1c2c(nc3ccccc13)CCCC2 [Tacrine, reference compound] | – | – | 57.35 | – | – | –

— article PMC4629212 (Acta Pharmaceutica Sinica. B, 2015)
